# ChEMBL document CHEMBL3085734, “Indole diterpene alkaloids as novel inhibitors of the Wnt/β-catenin pathway in breast cancer cells” (Eur J Med Chem, 2013)
# Active and inactive are the calls of the source. No cut-off for these calls is given here.
# Key:
# [1] = test system: MDA-MB-231; experiment: Antimigratory activity against human MDA-MB-231 cells after 24 hrs by wound-healing assay; assay type: functional, cell-based; details: MDA-MB-231, 24 h
# In short: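 Confluent MDA-MB-231 monolayers scratched with a pipette tip, then washed. Compounds added in 0.5% FBS medium, in triplicate, for 24 h. Cells then fixed and stained with Diff-Quick. Cells that migrated into the wound were counted in at least five random fields at 400X.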
# [2] = test system: MDA-MB-231; experiment: Antiproliferative activity against human MDA-MB-231 cells after 72 hrs by MTT assay; assay type: functional, cell-based; details: MDA-MB-231, 72 h
# In short: (§1)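 Seeding: MCF-7 at 10×10³ and MDA-MB-231 at 8×10³ cells/well, attached overnight. Medium: serum-free RPMI for MCF-7 and RPMI with 5% FBS for MDA-MB-231, with graded compound doses, for 72 h at 37°C. Readout: MTT (1 mg/mL) for 4 h, formazan dissolved in DMSO, absorbance at 570 nm. Cell numbers taken from a standard curve as % survival versus DMSO. IC50 obtained by nonlinear regression. Final DMSO ≤0.2%.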
# [3] = test system: MCF7; experiment: Antiproliferative activity against human MCF7 cells after 72 hrs by MTT assay; assay type: functional, cell-based; details: MCF7, 72 h; in short: as §1
# [4] = test system: MDA-MB-231; experiment: Antiinvasive activity against human MDA-MB-231 cells at 7.5 to 15 uM after 24 hrs by cultrex BME assay
# [5] = test system: Mus musculus; experiment: Toxicity in CD-1 mouse assessed as incidence of tremor at 19.6 mg/kg, ip measured every 10 to 15 mins for 8 hrs up to day 14; assay type: organism-based; parameters: dose 19.6 mg/kg, route intraperitoneal; details: in vivo
# In short: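 Male CD-1 mice (18–22 g), housed individually. Compounds given ip in DMSO diluted with saline (DMSO ≤2.0 µL/g). Up-and-Down Procedure per EPA 870.1100: sigma 0.33, starting dose 1.92 mg/kg, changed in 3.2-fold steps by tremor response, range 0.19–19.6 mg/kg. Observed every 10–15 min for 1 h, hourly for 8 h, then daily to day 14. Tremor EC50 calculated with AOT425StatPgm.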
# [6] = molecular target: Calcium-activated potassium channel slo-1 (Caenorhabditis elegans, UniProt Q95V25); experiment: Inhibition of wild type L4 larval stage of Caenorhabditis elegans N2 bristol BK channel assessed as induction of reversal locomotion at 1 uM after 42 hrs
# In short: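 30–40 synchronized L1 larvae of wild-type N2 placed on OP50-seeded NGM plates containing 1.0 µM compound or DMSO. Incubated 42 h at 20°C. L4 worms then moved to unseeded NGM and acclimatized 1 min before reversals were counted, at least 10 worms per treatment. slo-1(js379) strain NM1968 served as positive control.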
# [7] = test system: MDA-MB-231; experiment: Inhibition of Wnt/beta-catenin signaling pathway in human MDA-MB-231 cells assessed as decrease in expression of beta-catenin level at 19 uM after 48 hrs by DAPI staining-based confocal laser scanning microscopy; assay type: cell-based
# In short: (§2)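 MDA-MB-231 cells, 5 × 10^4 per chamber (2 replicates/group), attached overnight in 10% FBS medium, then treated 48 h in 0.5% FBS medium (final DMSO ≤0.2%). Methanol-fixed at −20 °C, blocked in 2% BSA-TBST, anti-total β-catenin (1:300, overnight 4 °C), Alexa Fluor 594 secondary, DAPI counterstain. Confocal imaging at 200X; red intensity compared with vehicle; ≥3 independent repeats.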
# [8] = test system: MDA-MB-231; experiment: Inhibition of Wnt/beta-catenin signaling pathway in human MDA-MB-231 cells assessed as decrease in expression of beta-catenin level at 8 uM after 48 hrs by DAPI staining-based confocal laser scanning microscopy; assay type: cell-based; in short: as §2
# [9] = Inhibition of Wnt/beta-catenin signaling pathway in mouse C2C12 cells assessed as induction of nuclear translocation of beta-catenin after 24 hrs by propidium iodide staining-based laser scanning cytometry; assay type: cell-based; details: C2C12, 24 h
# [10] = test system: Mus musculus; experiment: Toxicity in ip dosed CD-1 mouse assessed as incidence of tremor measured every 10 to 15 mins for 8 hrs up to day 14; assay type: organism-based
# In short: (§3)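 Male CD-1 mice (18–22 g), housed singly 3 days beforehand, given a single i.p. dose of DMSO stock diluted in saline (DMSO ≤2.0 µL/g); vehicle controls. Up-and-Down Procedure per EPA 870.1100 (sigma 0.33): start 1.92 mg/kg, then ×3.2 up or down according to tremor response, range 0.19–19.6 mg/kg. Tremors scored over 14 days; EC50 from AOT425StatPgm.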
# [11] = test system: Mus musculus; experiment: Toxicity in CD-1 mouse assessed as incidence of tremor at 0.60 mg/kg, ip measured every 10 to 15 mins for 8 hrs up to day 14; assay type: organism-based; parameters: dose 0.6 mg/kg, route intraperitoneal; details: in vivo, 0.6 mg/kg; in short: as §3
# [12] = test system: MDA-MB-231; experiment: Inhibition of Wnt/beta-catenin signaling pathway in human MDA-MB-231 cells assessed as decrease in expression of beta-catenin level at 48.2 uM after 48 hrs by DAPI staining-based confocal laser scanning microscopy; assay type: cell-based
# In short: (§4)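 MDA-MB-231 cells seeded at 5×10⁴/chamber and attached overnight in 10% FBS. Treated 48 h in 0.5% FBS medium. Cells fixed in −20°C methanol and blocked with 2% BSA-TBST. Stained with anti-total β-catenin (1:300, overnight at 4°C), then Alexa Fluor 594 secondary, with DAPI counterstain. Confocal imaging at 200X; red intensity compared with untreated control. Duplicate chambers, experiments repeated at least three times.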
# [13] = test system: Mus musculus; experiment: Toxicity in CD-1 mouse assessed as incidence of tremor at 0.19 mg/kg, ip measured every 10 to 15 mins for 8 hrs up to day 14; assay type: organism-based; parameters: dose 0.19 mg/kg, route intraperitoneal; details: in vivo; in short: as §3
# [14] = test system: Mus musculus; experiment: Toxicity in CD-1 mouse assessed as incidence of tremor at 1.92 mg/kg, ip measured every 10 to 15 mins for 8 hrs up to day 14; assay type: organism-based; parameters: dose 1.92 mg/kg, route intraperitoneal; details: in vivo; in short: as §3
# [15] = test system: MDA-MB-231; experiment: Inhibition of Wnt/beta-catenin signaling pathway in human MDA-MB-231 cells assessed as decrease in expression of beta-catenin level at 9.6 uM after 48 hrs by DAPI staining-based confocal laser scanning microscopy; assay type: cell-based; in short: as §2
# [16] = test system: MDA-MB-231; experiment: Inhibition of Wnt/beta-catenin signaling pathway in human MDA-MB-231 cells assessed as decrease in expression of beta-catenin level at 7.6 uM after 48 hrs by DAPI staining-based confocal laser scanning microscopy; assay type: cell-based; in short: as §4
# Sequence of Calcium-activated potassium channel slo-1 (Q95V25 whole entry): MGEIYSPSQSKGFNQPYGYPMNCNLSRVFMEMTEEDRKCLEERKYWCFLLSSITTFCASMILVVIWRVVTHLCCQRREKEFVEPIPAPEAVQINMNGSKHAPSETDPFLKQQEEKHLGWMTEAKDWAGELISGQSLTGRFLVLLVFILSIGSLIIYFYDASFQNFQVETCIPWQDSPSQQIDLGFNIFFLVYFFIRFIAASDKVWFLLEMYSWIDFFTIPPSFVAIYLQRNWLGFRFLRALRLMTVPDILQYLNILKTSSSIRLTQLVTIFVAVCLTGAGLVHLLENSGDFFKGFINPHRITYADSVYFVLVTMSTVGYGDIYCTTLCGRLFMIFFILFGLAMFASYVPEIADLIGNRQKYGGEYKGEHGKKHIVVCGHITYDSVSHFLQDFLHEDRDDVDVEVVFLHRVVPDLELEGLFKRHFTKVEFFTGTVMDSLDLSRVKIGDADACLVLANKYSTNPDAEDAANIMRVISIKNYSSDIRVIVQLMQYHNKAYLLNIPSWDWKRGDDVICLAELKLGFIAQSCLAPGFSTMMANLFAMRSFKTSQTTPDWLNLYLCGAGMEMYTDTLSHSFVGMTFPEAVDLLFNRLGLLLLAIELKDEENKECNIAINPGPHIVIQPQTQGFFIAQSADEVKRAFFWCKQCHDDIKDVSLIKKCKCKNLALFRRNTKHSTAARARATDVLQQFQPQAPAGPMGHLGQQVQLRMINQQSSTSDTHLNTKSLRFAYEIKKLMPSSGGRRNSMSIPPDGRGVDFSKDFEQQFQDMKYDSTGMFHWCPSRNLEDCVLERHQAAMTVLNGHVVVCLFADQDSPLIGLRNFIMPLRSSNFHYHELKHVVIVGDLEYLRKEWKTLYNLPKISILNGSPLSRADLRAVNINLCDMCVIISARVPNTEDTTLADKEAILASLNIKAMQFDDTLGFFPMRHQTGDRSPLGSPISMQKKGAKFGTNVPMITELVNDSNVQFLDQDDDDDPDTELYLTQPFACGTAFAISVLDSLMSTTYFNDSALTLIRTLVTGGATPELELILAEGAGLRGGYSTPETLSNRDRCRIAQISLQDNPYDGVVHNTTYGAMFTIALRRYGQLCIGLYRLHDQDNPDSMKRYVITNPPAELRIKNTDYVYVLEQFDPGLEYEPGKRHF
Compound,IC50 [1],IC50 [2],IC50 [3],inhibition (INH) [6],Activity [4],other results
C=C(C)[C@H]1O[C@H]2CC[C@@]3(C)[C@@](O)(CC[C@H]4[C@@H]5OC(C)(C)[C@@H]6C[C@@H]7C(=C)Cc8c(Cl)cc9c(c5c(n9Cc5cccc(OC)c5)[C@@]43C)c8[C@@]76O)[C@]23O[C@@H]3[C@H]1OCc1cccc(OC)c1,> 50 µM,> 50 µM,> 50 µM,,Active,
C=C(C)[C@H]1O[C@H]2CC[C@@]3(C)[C@@](O)(CC[C@H]4[C@@H]5OC(C)(C)[C@@H]6C[C@@H]7C(=C)Cc8c(Cl)cc9[nH]c(c5c9c8[C@@]76OO)[C@@]43C)[C@]23O[C@@H]3[C@H]1O,> 50 µM,> 50 µM,> 50 µM,,Active,
C=C(C)[C@H]1O[C@H]2CC[C@@]3(C)[C@@](O)(CC[C@H]4[C@@H]5OC(C)(C)[C@@H]6C[C@@H]7C(=C)Cc8c(Cl)cc9c(c5c(n9C)[C@@]43C)c8[C@@]76O)[C@]23O[C@@H]3[C@H]1OC,> 50 µM,> 50 µM,> 50 µM,Not Active,Active,Activity [5]: ND(Insoluble)
CC(C)=CCC[C@]1(C)[C@@H](O)CC[C@@]2(C)[C@H]1CC[C@H]1Cc3c([nH]c4ccccc34)[C@@]12C [EMINDOLE SB],,,,Not Active,,inhibition [7]: Active
C=C(C)[C@H]1O[C@H]2CC[C@@]3(C)[C@@](O)(CC[C@H]4[C@@H]5OC(C)(C)[C@H]6C[C@@H]7C(=C)Cc8c(Cl)cc9[nH]c(c5c9c8[C@@]76O)[C@@]43C)[C@@]23O[C@H]3[C@H]1O [PENITREM A],8.7 µM,9.8 µM,11.9 µM,,Active,inhibition [8]: Active; EC50 [9]: 0.98 µM
C=C1Cc2c(Br)cc3[nH]c4c5c3c2[C@H]2[C@@H]1C[C@H]2C(C)(C)O[C@H]5[C@@H]1CC[C@@]2(O)[C@@]35O[C@@H]3[C@@H](O)[C@@H](C(=C)C)O[C@H]5CC[C@]2(C)[C@@]41C,,,,,,EC50 [10]: 3.43 mg/kg; Activity [11]: Non-toxic; Activity [5]: Toxic
C=C(C)[C@H]1O[C@H]2CC[C@@]3(C)[C@@](O)(CC[C@H]4[C@@H]5OC(C)(C)[C@H]6C[C@@H]7C(=C)Cc8c(Cl)cc9[nH]c(c5c9c8[C@@]76O)[C@@]43C)[C@]23O[C@@H]3[C@H]1O [PENITREM A],,,,Active,,Activity [13]: Non-toxic; Activity [14]: Toxic
C=C(C)[C@H]1O[C@H]2CC[C@@]3(C)[C@@](O)(CC[C@H]4[C@@H]5OC(C)(C)[C@@H]6C[C@@H]7C(=C)Cc8c(Cl)cc9[nH]c(c5c9c8[C@@]76O)[C@@]43C)[C@]23O[C@@H]3[C@H]1OC,> 50 µM,> 50 µM,22.7 µM,,Active,
C=C(C)[C@H]1O[C@H]2CC[C@@]3(C)[C@@](O)(CC[C@H]4[C@@H]5OC(C)(C)[C@@H]6C[C@@H]7C(=C)Cc8c(Br)cc9[nH]c(c5c9c8[C@@]76O)[C@@]43C)[C@]23O[C@@H]3[C@H]1O,,,,Not Active,,inhibition [15]: Active; EC50 [10]: 0.32 mg/kg; Activity [11]: Toxic; Activity [13]: Non-toxic; Activity [14]: Toxic
C=C(C)[C@H]1O[C@H]2CC[C@@]3(C)[C@@](O)(CC[C@H]4[C@@H]5OC(C)(C)[C@@H]6C[C@@H]7C(=C)Cc8c(Cl)cc9c(c5c(n9C)[C@@]43C)c8[C@@]76O)[C@]23O[C@@H]3[C@H]1O,> 50 µM,> 50 µM,,,Active,

# More lines, main results first:
IC50 [1],IC50 [2],IC50 [3],inhibition (INH) [6],Compound,Activity [4],other results
> 50 µM,13.8 µM,> 50 µM,Not Active,C=C(C)[C@H]1O[C@H]2CC[C@@]3(C)[C@@](O)(CC[C@H]4[C@@H]5OC(C)(C)[C@@H]6C[C@@H]7C(=C)Cc8c(Cl)cc9[nH]c(c5c9c8[C@@]76O)[C@@]43C)[C@]23O[C@@H]3[C@H]1OC(=O)c1ccccc1,Active,Activity [5]: ND(Insoluble)
48.2 µM,43.8 µM,13.3 µM,Not Active,C=C1Cc2c(Cl)cc3[nH]c4c5c3c2[C@@]2(O)[C@@H]1C[C@H]2C(C)(C)O[C@H]5[C@@H]1CC[C@@]2(O)[C@@]35O[C@@H]3[C@H](O)O[C@H]5CC[C@]2(C)[C@@]41C,Active,inhibition [12]: Active; Activity [5]: ND(Insoluble)
> 50 µM,> 50 µM,> 50 µM,,C=C(C)[C@H]1O[C@H]2CC[C@@]3(C)[C@@](O)(CC[C@H]4[C@@H]5OC(C)(C)[C@@H]6C[C@@H]7C(=C)Cc8c(Cl)cc9[nH]c(c5c9c8[C@@]76O)[C@@]43C)[C@]23O[C@@H]3[C@H]1OCc1ccccc1,,
> 50 µM,10 µM,32.3 µM,,C=C1Cc2c(Cl)cc3[nH]c4c5c3c2[C@@]2(O)[C@@H]1C[C@H]2C(C)(C)O[C@H]5[C@@H]1CC[C@@]2(O)[C@@]35O[C@@H]3[C@@](O)(/C=C(/C)COC(C)=O)O[C@H]5CC[C@]2(C)[C@@]41C,,
,,,Not Active,CC(C)(O)[C@@H]1CC[C@]2(C)[C@H](CC[C@@]3(C)[C@H]2CC[C@H]2Cc4c([nH]c5ccccc45)[C@@]23C)O1 [PASPALINE],,inhibition [16]: Active
